Laboratory results as given in ChEMBL document CHEMBL1157562, “Piperazinyl glutamate pyridines as potent orally bioavailable P2Y12 antagonists for inhibition of platelet aggregation” (J Med Chem, 2010).

Tests used:
[1] = Antiplatelet aggregation activity against adenosine diphosphate-induced human platelet rich plasma assessed as inhibition of platelet aggregation by turbidimetric method; assay type: functional
How it was run: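 Human PRP, prepared by two-step centrifugation and adjusted to 330 000 platelets/μL with PPP. Compound was preincubated 5 min at 37 °C in 0.5% DMSO, then 20 μM ADP was added. OD626 was read kinetically for 15 min at 37 °C with mixing between reads.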

[2] = Clearance in Sprague-Dawley rat at 2 mg/kg, iv and 5 mg/kg, po; assay type: ADME, organism-based; settings: in vivo
How it was run: (§1)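 Rats received 2 mg/kg iv infusion or 5 mg/kg po, in 50% PEG400/40% PBS/10% ethanol.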

Platelet = experiment: Relative potency, ratio of IC50 for drug to IC50 for AZD-6140 for platelet aggregation in human platelet rich plasma; assay type: functional
[3] = Volume of distribution at steady state in Sprague-Dawley rat at 2 mg/kg, iv and 5 mg/kg, po; assay type: ADME, organism-based; settings: in vivo, read-out: Vdss; how it was run: as §1
[4] = Half life in Sprague-Dawley rat at 2 mg/kg, iv and 5 mg/kg, po; assay type: ADME, organism-based; settings: in vivo; how it was run: as §1
Rattus norvegicus [5] = species on record: Rattus norvegicus; settings: in vivo, po, 5 mg/kg
[6] = Apparent permeability across human Caco-2 cells; assay type: ADME, cell-based
[7] = Chemical stability of the compound; assay type: physicochemical
[8] = Antiplatelet aggregation activity against adenosine diphosphate-induced human platelet rich plasma assessed as inhibition of platelet aggregation by chronolog PRP aggregometry assay; settings: read-out: IC50(app)
[9] = Solubility of the compound; assay type: physicochemical
Canis familiaris = species on record: Canis familiaris; experiment: Toxicity in dog assessed as adverse effects; assay type: organism-based, Canis lupus familiaris; settings: in vivo
Rattus norvegicus [10] = species on record: Rattus norvegicus; experiment: Toxicity in rat assessed as adverse effects; assay type: organism-based; settings: in vivo
Rattus norvegicus [11] = species on record: Rattus norvegicus; experiment: Antithrombotic activity in rat venous thrombus model assessed as inhibition of injury-induced thrombosis; assay type: functional, organism-based
How it was run: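 Rats given test compound orally; thrombosis induced by vascular injury with ferric chloride; thrombus formation was scored as the read-out.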

in vivo = settings: Sprague-Dawley, rat, po, 5 mg/kg
P2Y purinoceptor 12 = P2Y purinoceptor 12 (Homo sapiens, UniProt Q9H244); experiment: Displacement of [33P]ADP from human recombinant P2Y12 receptor expressed in CHO cells; assay type: cell-based
Chain of P2Y purinoceptor 12 (Q9H244 whole entry): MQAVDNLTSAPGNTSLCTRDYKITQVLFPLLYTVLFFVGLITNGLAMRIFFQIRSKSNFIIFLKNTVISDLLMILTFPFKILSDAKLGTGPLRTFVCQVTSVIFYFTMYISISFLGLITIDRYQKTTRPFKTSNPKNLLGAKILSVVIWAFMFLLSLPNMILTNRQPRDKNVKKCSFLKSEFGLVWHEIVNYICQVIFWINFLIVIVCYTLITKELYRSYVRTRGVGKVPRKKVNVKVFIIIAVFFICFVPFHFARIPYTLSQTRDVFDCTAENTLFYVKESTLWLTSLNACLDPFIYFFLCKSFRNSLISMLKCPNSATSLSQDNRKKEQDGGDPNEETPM
How it was run: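 Washed membranes from CHO cells expressing synthetic human P2Y12, incubated 1 h at room temperature with 0.2 nM 33P-MeSADP in 50 mM Tris/100 mM NaCl/1 mM EDTA. Compound was tested as a 7-point 3-fold series in triplicate. Nonspecific binding was defined with 300 nM 2-MeSADP, followed by filtration.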

Row | Structure (SMILES) | IC50 ([1]; Homo sapiens, Platelet, Plasma) [µM] | clearance [2] [mL/min/kg] | Ratio IC50 (Platelet) | Vd [3] [L/kg] | half-life [4] [min] | F (Rattus norvegicus [5]) [%] | Papp [6] [×10⁻⁶ cm/s] | IC50 ([1]; platelet) [µM] | Stability [7] | IC50 [8] [µM] | solubility [9] | Activity (Canis familiaris) | Activity (Rattus norvegicus [10]) | inhibition (Rattus norvegicus [11]) | bioavailability (in vivo) [%] | Ki (P2Y purinoceptor 12) [µM]
1 | CCCCCOC(=O)N1CCN(C(=O)[C@H](CCC(=O)O)NC(=O)c2cc(OCCOC)cc(-c3ccccc3)n2)CC1 | 4.3 | 46 | 3.2 | 2.3 | 36 | 183 | – | – | – | – | – | – | – | – | – | –
2 | CCCCOC(=O)N1CCN(C(=O)[C@H](CCC(=O)O)NC(=O)c2cc(OCCOC)cc(-c3ccccc3)n2)CC1 | 4.5 | – | 2.9 | – | – | – | 1.1 | – | – | – | – | – | – | – | – | –
3 | CCCCCOC(=O)N1CCN(C(=O)[C@H](CCC(=O)O)NC(=O)c2cc(N3CCC(COC)CC3)cc(-c3ccccc3)n2)CC1 | – | – | – | – | – | – | – | 3.9 | Stable | 1.8 | Soluble | Non-toxic | Non-toxic | Dose-dependent effect | – | –
4 | CCCCCCOC(=O)N1CCN(C(=O)[C@H](CCC(=O)O)NC(=O)c2cc(OC3CCNCC3)cc(-c3ccccc3)n2)CC1 | 2.4 | 150 | 1.8 | 6.9 | 30 | – | – | – | – | – | – | – | – | – | 1 | 0.0094
